Assay results: ChEMBL document CHEMBL1154306, “Cembranoid diterpenes from the Caribbean sea whip Eunicea knighti” (2009)
The source made the active and inactive calls. The calls are words filed in the database; no cut-off is given here.

Columns and labels:
[1] = system: Brucella pseudogrignonensis; assay: Antibacterial activity against Ochrobactrum pseudogrignonense 21-6PIN after 24 to 48 hrs by disk diffusion method; format: functional
Outline: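 MIC by agar disk diffusion per NCCLS against the marine isolate 21-6PIN. Loadings per disk were 30, 16, 8, 4, 2, 1 and 0.5 µg, delivered in MeOH, with methanol alone as negative control. Run in triplicate.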

Kocuria sp. 10-4DEP = assay: Antibacterial activity against Kocuria sp. 10-4DEP at 30 ug/disk after 24 to 48 hrs by disk diffusion method; format: functional; details: for zone of inhibition at 30 µg/disc: read-out: DIZ
Outline: (§1)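 Disk diffusion on agar plates against marine bacterial isolates from a heavily fouled surface, identified by 16S rRNA sequencing. 5.2 mm sterilized paper disks loaded with 30 µg compound in CH2Cl2, dried 3 h at room temperature, then placed on plates spread with 100 µL overnight culture (10^6 cfu/mL). Inhibition zone diameter read after 24 and 48 h at 26 °C. Cu2O 600 µg/disk positive control, CH2Cl2 solvent control, triplicate.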

[2] = system: Brucella pseudogrignonensis; assay: Antibacterial activity against Ochrobactrum pseudogrignonense 21-6PIN at 30 ug/disk after 24 to 48 hrs by disk diffusion method; format: functional; details: for zone of inhibition at 30 µg/disc: read-out: DIZ
Outline: (§2)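 Marine bacterial isolate from a heavily fouled surface, identified by 16S rRNA gene sequence. Agar disk diffusion: sterilised 5.2 mm paper disks loaded with 30 µg pure compound in CH2Cl2 and dried 3 h at room temperature. Plates were seeded with 100 µL of overnight culture (10^6 cfu/mL) and incubated 24 and 48 h at 26 °C. Read-out was inhibition zone diameter, run in triplicate.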

Oceanobacillus iheyensis = assay: Antibacterial activity against Oceanobacillus iheyensis 31-C at 30 ug/disk after 24 to 48 hrs by disk diffusion method; format: functional; details: for zone of inhibition at 30 µg/disc: read-out: DIZ; outline: as §1
Bacillus sp. [3] = assay: Antibacterial activity against Bacillus sp. 10-6DEP at 30 ug/disk after 24 to 48 hrs by disk diffusion method; format: functional; details: Bacillus sp. (in: firmicutes), read-out: DIZ; outline: as §1
[4] = system: Brucella pseudogrignonensis; assay: Antibacterial activity against Ochrobactrum pseudogrignonense 4-4DEP at 30 ug/disk after 24 to 48 hrs by disk diffusion method; format: functional; details: for zone of inhibition at 30 µg/disc: read-out: DIZ; outline: as §2
Alteromonas sp. = assay: Antibacterial activity against Alteromonas sp. 11-6DEP at 30 ug/disk after 24 to 48 hrs by disk diffusion method; format: functional; details: for zone of inhibition at 30 µg/disc: read-out: DIZ; outline: as §1
Bacillus sp. [5] = assay: Antibacterial activity against Bacillus sp. 10-6DEP after 24 to 48 hrs by disk diffusion method; format: functional
Outline: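 MIC by agar disk diffusion (NCCLS) against Bacillus sp. 10-6DEP. Disks loaded with 30, 16, 8, 4, 2, 1 and 0.5 µg delivered in MeOH. Methanol alone as negative control. Triplicate.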

[6] = system: Brucella pseudogrignonensis; assay: Antibacterial activity against Ochrobactrum pseudogrignonense 4-4DEP after 24 to 48 hrs by disk diffusion method; format: functional
Escherichia coli = assay: Antiquorum sensing activity against Escherichia coli pS401 assessed as inhibition of Pseudomonas putida IsoF derived acyl-homoserinelactone-induced bioluminescence upto 200 ug after overnight incubation
Outline: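 Biosensor agar overlay. E. coli pS401 and P. putida IsoF grown in LB broth. 15 mL of each culture mixed into LB soft agar (0.8%) and poured over prewarmed LB agar plates. Paper disks received 10 or 20 µL of a 10 mg/mL compound solution. Plates incubated overnight at 37 °C and luminescence imaged. QS inhibition was scored where light was lost but growth around the disk was unaffected.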

SMILES: C=C(C)[C@H]1CC/C(C)=C/CC[C@@](C)(Cl)[C@H](O)CC/C(COC(C)=O)=C\[C@@H]1OC(C)=O
- MIC [1]: >30 µg
- diameter of the inhibition zone (DIZ) (Kocuria sp. 10-4DEP): inactive
- diameter of the inhibition zone (DIZ) [2]: inactive
- zone of inhibition at 30 µg/disc (Oceanobacillus iheyensis): 6 mm
- zone of inhibition at 30 µg/disc (Bacillus sp. [3]): 8 mm
- zone of inhibition at 30 µg/disc [4]: 6 mm
- diameter of the inhibition zone (DIZ) (Alteromonas sp.): inactive
- MIC (Bacillus sp. [5]): >30 µg

SMILES: C=C(C)[C@H]1CC/C(C)=C/CC[C@@]2(C)O[C@@H]2CC/C(COC(C)=O)=C\[C@@H]1O [ASPERDIOL ACETATE]
- MIC [1]: 30 µg
- diameter of the inhibition zone (DIZ) (Kocuria sp. 10-4DEP): inactive
- zone of inhibition at 30 µg/disc [2]: ≥ 10 mm
- diameter of the inhibition zone (DIZ) (Oceanobacillus iheyensis): inactive
- zone of inhibition at 30 µg/disc (Bacillus sp. [3]): 8 mm
- diameter of the inhibition zone (DIZ) [4]: inactive
- diameter of the inhibition zone (DIZ) (Alteromonas sp.): inactive
- MIC [6]: >30 µg
- MIC (Bacillus sp. [5]): 30 µg

SMILES: C=C(C)[C@H]1CC/C(C)=C/CC[C@@]2(C)O[C@@H]2CC/C(COC(C)=O)=C\[C@@H]1OC(C)=O
- MIC [1]: 30 µg
- diameter of the inhibition zone (DIZ) (Kocuria sp. 10-4DEP): inactive
- zone of inhibition at 30 µg/disc [2]: ≥ 10 mm
- zone of inhibition at 30 µg/disc (Oceanobacillus iheyensis): 6 mm
- zone of inhibition at 30 µg/disc (Bacillus sp. [3]): 8 mm
- zone of inhibition at 30 µg/disc [4]: 6 mm
- diameter of the inhibition zone (DIZ) (Alteromonas sp.): inactive
- MIC [6]: >30 µg
- MIC (Bacillus sp. [5]): 30 µg

SMILES: C=C(C)[C@H]1CC/C(C)=C/C/C=C(/C)[C@@H](O)CC/C(COC(C)=O)=C\[C@@H]1OC(C)=O
- MIC [1]: >30 µg
- diameter of the inhibition zone (DIZ) (Kocuria sp. 10-4DEP): inactive
- diameter of the inhibition zone (DIZ) [2]: inactive
- diameter of the inhibition zone (DIZ) (Oceanobacillus iheyensis): inactive
- zone of inhibition at 30 µg/disc (Bacillus sp. [3]): 6 mm
- zone of inhibition at 30 µg/disc [4]: 6 mm
- diameter of the inhibition zone (DIZ) (Alteromonas sp.): inactive
- MIC (Bacillus sp. [5]): >30 µg

SMILES: C=C(C)[C@@H]1C/C=C(/C=O)CC[C@H]2O[C@]2(C)CC/C=C(\C)CC1 [KNIGHTAL]
- MIC [1]: 8 µg
- zone of inhibition at 30 µg/disc (Kocuria sp. 10-4DEP): 8 mm
- zone of inhibition at 30 µg/disc [2]: 6 mm
- zone of inhibition at 30 µg/disc (Oceanobacillus iheyensis): 6 mm
- zone of inhibition at 30 µg/disc (Bacillus sp. [3]): 8 mm
- diameter of the inhibition zone (DIZ) [4]: inactive
- zone of inhibition at 30 µg/disc (Alteromonas sp.): 6 mm
- Activity (Escherichia coli): Active
- MIC [6]: 8 µg
- MIC (Bacillus sp. [5]): 16 µg

SMILES: C=C(C)[C@H]1CC/C(C)=C/CC[C@@]2(C)O[C@@H]2CC/C(CO)=C\[C@@H]1O [ASPERDIOL]
- MIC [1]: >30 µg
- diameter of the inhibition zone (DIZ) (Kocuria sp. 10-4DEP): inactive
- zone of inhibition at 30 µg/disc [2]: 8 mm
- diameter of the inhibition zone (DIZ) (Oceanobacillus iheyensis): inactive
- zone of inhibition at 30 µg/disc (Bacillus sp. [3]): 6 mm
- diameter of the inhibition zone (DIZ) [4]: inactive
- diameter of the inhibition zone (DIZ) (Alteromonas sp.): inactive
- MIC (Bacillus sp. [5]): 4 µg

SMILES: C=C(C)[C@H]1CC/C(C)=C/C/C=C(\C)[C@H](O)CC/C(COC(C)=O)=C\[C@@H]1OC(C)=O
- MIC [1]: 30 µg
- zone of inhibition at 30 µg/disc (Kocuria sp. 10-4DEP): 6 mm
- zone of inhibition at 30 µg/disc [2]: 8 mm
- zone of inhibition at 30 µg/disc (Oceanobacillus iheyensis): 6 mm
- zone of inhibition at 30 µg/disc (Bacillus sp. [3]): 8 mm
- zone of inhibition at 30 µg/disc [4]: 6 mm
- zone of inhibition at 30 µg/disc (Alteromonas sp.): 6 mm
- Activity (Escherichia coli): Active
- MIC [6]: >30 µg
- MIC (Bacillus sp. [5]): 30 µg

SMILES: C=C(C)[C@@H]1C/C=C(/COC(C)=O)CC[C@H]2O[C@]2(C)CC/C=C(\C)CC1 [KNIGHTOL ACETATE]
- MIC [1]: 8 µg
- diameter of the inhibition zone (DIZ) (Kocuria sp. 10-4DEP): inactive
- zone of inhibition at 30 µg/disc [2]: 6 mm
- zone of inhibition at 30 µg/disc (Oceanobacillus iheyensis): 6 mm
- zone of inhibition at 30 µg/disc (Bacillus sp. [3]): 6 mm
- diameter of the inhibition zone (DIZ) [4]: inactive
- diameter of the inhibition zone (DIZ) (Alteromonas sp.): inactive
- MIC [6]: 8 µg
- MIC (Bacillus sp. [5]): 30 µg

SMILES: C=C1CC/C=C(\C)CC[C@H](C(=C)C)[C@@H](OC(C)=O)/C=C(/COC(C)=O)CC[C@H]1O
- MIC [1]: >30 µg
- zone of inhibition at 30 µg/disc (Kocuria sp. 10-4DEP): 6 mm
- zone of inhibition at 30 µg/disc [2]: 6 mm
- zone of inhibition at 30 µg/disc (Oceanobacillus iheyensis): 6 mm
- zone of inhibition at 30 µg/disc (Bacillus sp. [3]): 8 mm
- zone of inhibition at 30 µg/disc [4]: 6 mm
- diameter of the inhibition zone (DIZ) (Alteromonas sp.): inactive
- Activity (Escherichia coli): Active
- MIC (Bacillus sp. [5]): >30 µg

SMILES: C=C(C)[C@@H]1C/C=C(/CO)CC[C@H]2O[C@]2(C)CC/C=C(\C)CC1 [KNIGHTOL]
- MIC [1]: 8 µg
- zone of inhibition at 30 µg/disc (Kocuria sp. 10-4DEP): ≥ 10 mm
- zone of inhibition at 30 µg/disc [2]: 6 mm
- zone of inhibition at 30 µg/disc (Oceanobacillus iheyensis): 6 mm
- zone of inhibition at 30 µg/disc (Bacillus sp. [3]): ≥ 10 mm
- diameter of the inhibition zone (DIZ) [4]: inactive
- zone of inhibition at 30 µg/disc (Alteromonas sp.): 6 mm
- Activity (Escherichia coli): Active
- MIC (Bacillus sp. [5]): 2 µg
